STAT1 act – STAT1 signaling activation. 200,000 tested, 2.6% active. activation (% of control), % at 5.5 µM. NIH 3T3 STAT1-luciferase reporter, IFN-gamma, luminescence; 100% = IFN-gamma alone, no compound. AID 932;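 active means activation above the screen-wide mean activation plus 3 SD, cut at about 130% in these data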;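 further: raw ratio to IFN-gamma control signal so 100% means no change and 0% no light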
STAT3 inh – STAT3 signaling inhibition; U3A cells, IL-6 STAT3-luciferase reporter, luminescence; host cell line lacks STAT1; AID 862; inhibition, % at 5.5 µM; 190,000 tested, 0.89% active;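 active means inhibition above the mean inhibition across all screened compounds plus 3 SD, cut at about 44% in these data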;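 further: 0% = DMSO only wells and 100% = 100 µM nifuroxazide control wells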
STAT1 inh – reduces IFN-gamma driven STAT1 reporter signal; NIH 3T3 STAT1-luciferase reporter, luminescence; inhibition, % at 5.5 µM; 200,000 tested, 0.35% active;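 active means inhibition above a set limit, the mean inhibition across all tested compounds plus 3 SD, cut at about 34% in these data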;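 further: 0% = IFN-gamma with DMSO and 100% = IFN-gamma with 300 µM nifuroxazide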
APP 5'UTR act – APP 5'UTR luciferase reporter activation; SH-SY5Y APP 5'UTR luciferase reporter, luminescence; zero percent = DMSO vehicle wells; activation, % at 2 µM; 190,000 tested, 1% active;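 active means activation above a set limit, based on mean plus 3 SD of controls, cut at about 140% in these data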
STAT3 act – activators of IL-6 induced STAT3 signaling; activation (% of control), % at 5.6 µM; U3A cells, IL-6 STAT3-luciferase reporter, luminescence; 100% = signal with IL-6 EC80 alone; 190,000 tested, 0.91% active;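 active means activation above the screen-wide mean of compound activation plus 3 SD, cut at about 130% in these data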;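 further: 0% = background luminescence of wells with medium and substrate only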
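Material: STAT3-luciferase reporter U3A cells; Probe or stimulus: IL-6 (33 ng/mL); Incubation: compound pre-incubation 1 h before IL-6, then 6 h stimulation at 37 °C; Technique: luminescence from STAT3-driven luciferase reporter; Evaluation: % activation versus median of IL-6-stimulated wells; Controls: IL-6-only high control.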
NF-kB neuron act – NF-kB expression increase, human neuronal cells; NF-kB reporter expression; hits give high values; fold change at 12.5 µM; 190,000 tested, 1.6% active; AID 1239; in the data active means fold change above about 3.3
Numbers without * were called inactive; / = no result shown. In the library only some 5.1% were active in any assay of this set; here they are far more common.

SMILES	STAT1 act	STAT3 inh	STAT1 inh	APP 5'UTR act	STAT3 act	NF-kB neuron act
Cc1cc(SCC(=O)Nc2cccc(S(N)(=O)=O)c2)c(C)cc1Br	90	10	12	-2	96	1.1
CC(=O)Nc1ccc2oc(C)nc2c1	107	2	-9	15	100	1.1
Cc1ccc(/C=N/NC(=O)c2c[nH]c3ccccc23)s1	146*	-18	-51	78	119	3.1
COc1cc(C)c(Br)cc1S(=O)(=O)NCCCN1CCOCC1	96	15	3	-13	91	0.9
Cc1cccc(OCC(=O)O/N=C(\N)c2ccccn2)c1C	138*	-1	-43	72	104	2.2
Fc1ccc(-c2csc(N3CCC(c4ccccc4)C3)n2)cc1 (stereo unspecified)	147*	-4	-53	43	107	3.9*
CCCCOC(=O)C(C)Sc1n[nH]c(=O)[nH]c1=O (stereo unspecified)	97	7	2	12	104	0.99
Cc1ccc(-c2nc3nc4ccccc4nc3n2Cc2ccco2)cc1	124	35	-27	181*	75	2.6
COc1ccc(C2=NN(C(C#N)c3ccc(OC)c(OC)c3)C(c3ccccc3)C2)cc1 (stereo unspecified)	124	0	-27	155*	103	6.1*
Cc1ccc(NC(=O)NC(=O)CSc2nnc(-c3ccc(Cl)cc3Cl)n2N)c(C)c1	107	-3	-7	-8	101	2
CNc1cnn(-c2ccc(C)cc2)c(=O)c1Sc1ccc(C)cc1	102	2	-2	7	106	0.9
O=C(Nc1cnc2ccccc2c1)N1CCOCC1	112	1	-13	14	104	1.7
COc1ccc(N(CC(=O)NN=C2CCCC2)S(=O)(=O)c2ccccc2)cc1Cl	97	-3	4	/	103	0.77
O=C(/C=C/c1cccs1)Nc1ccc(Br)cn1	178*	-39	-86	-92	133*	5.6*
O=C(COC(=O)c1cc(=O)[nH]c2ccc(Br)cc12)c1ccccc1	101	3	-3	12	99	0.97
COc1cccc(CC2(CO)CCCN(Cc3cn[nH]c3C3CCCCC3)C2)c1 (stereo unspecified)	93	-1	7	10	105	0.91
CCSc1nnc(NC(=O)c2ccccc2C)s1	138*	6	-44	56	101	2.4
O=C(CSCc1ccccc1Cl)Nc1ccc2c(c1)OCCO2	107	4	-7	137*	102	2
O=[N+]([O-])c1cc(/C=N/O)ccc1Oc1ccccc1Cl	131*	-15	-37	41	122	1.9
Cc1ccc(-c2cnn(-c3cccc(C(F)(F)F)c3)c2N)cc1	138*	8	-42	134	100	2.4
COc1cccc(/C=N/NC(=O)CCCc2ccc(OC)c(C)c2)c1	97	3	3	-13	100	1.3
Cn1c(=O)n(C)c2cc(/C=N/NC(=O)c3ccncc3)ccc21	95	7	4	18	96	1
NS(=O)(=O)c1cccc(NC(=O)Cc2ccc(Cl)c(Cl)c2)c1	97	-5	1	19	106	0.92
Cc1csc(NC(=O)/C=C/c2ccco2)n1	147*	9	-52	88	92	2.8
Cc1[nH]c2ccccc2c1C(=O)CSC(=S)N1CCCCC1	144*	-7	-48	53	109	1.9
SMILES	STAT1 act	STAT3 inh	STAT1 inh	APP 5'UTR act	STAT3 act	NF-kB neuron act
OC(COCCOc1ccc(Br)cc1)CN1CCCCC1 (stereo unspecified)	98	0	3	-1	98	1.3
CCS(=O)(=O)N1Cc2ccccc2CC1C(=O)Nc1nccs1 (stereo unspecified)	133*	-21	-36	81	118	1.7
Cc1ccc2[nH]c3c(N4CCCCCC4)ncnc3c2c1	67	68*	36*	3	48	0.59
COC(=O)C1C(=O)c2c([nH]c(C(=O)OC3CCCC3C)c2C)CC1C (stereo unspecified)	138*	-24	-40	157*	120	3
COCCn1c(-c2ccc(Cl)cc2)cnc1SCC(=O)NCCc1ccc(OC)c(OC)c1	86	4	16	8	97	0.93
CN=c1scc(-c2ccc(F)cc2)n1/N=C/c1ccc(O)c(O)c1	55	-4	47*	-37	104	0.96
CCCCOC(=O)Nc1ccc(N(C)C)cc1	144*	-11	-50	171*	107	4*
CC(C)(C)c1csc(N/N=C/c2cccnc2)n1	150*	5	-54	77	96	3
O=C(Nc1nc2ccc([N+](=O)[O-])cc2s1)C1CCCO1 (stereo unspecified)	136*	11	-38	62	92	2.2
Cc1ccc(/C=N/Nc2ccc(C(=O)O)cc2)o1	125	-22	-27	125	122	3
O=C(Cc1cccs1)N/N=C/C(Br)=C/c1ccccc1	148*	-4	-53	74	107	1.4
Cn1cnnc1SCC(=O)Nc1ccc2nc(SCc3ccccc3F)sc2c1	146*	-16	-52	72	114	2.9
COc1cc2c(cc1OC)C(c1cccc([N+](=O)[O-])c1)N(C(=O)c1ccccc1C(=O)O)CC2 (stereo unspecified)	103	-1	-5	18	103	1.1
Cc1ccc(-n2nc(-c3ccc(N)cc3)cc2N)cc1	93	-5	8	24	104	1.6
COCCNc1c(-c2cc3ccc(C)c(C)c3[nH]c2=O)nc2ccccn12	130*	10	-34	121	93	2.2
CC(C)NC(=O)NC(=O)COc1c(F)c(F)cc(F)c1F	93	12	7	7	95	1.1
Cn1nc(-c2ccc(Cl)cc2)c2cc(C(=O)N3CCOCC3)sc21	102	-17	-2	8	122	0.58
CC(C)Cc1nc(N2CCOCC2)c(C#N)c2c1COC(C)(C)C2	102	-6	-3	13	107	1.1
C/C(=N\Nc1ccccn1)c1ccc(N2CCOCC2)cc1	141*	17	-45	46	92	3.1
CS(=O)(=O)N1CCN(c2ccc(NC(=O)c3ccc(Br)o3)cc2)CC1	130*	5	-33	27	99	1.9
Cc1cccc(-c2nsc(SCC(=O)N3CCCC3)n2)c1	134*	31	-37	87	76	3.9*
CCOC(=O)c1c(C)[nH]c(C2=NNC(=NC3CC3)SC2)c1C	43	76*	61*	158*	40	0.89
COc1ccccc1-c1ccc(SCc2ccccc2F)nn1	129*	8	-32	37	96	1.8
Cc1ccc2nc(-c3ccc(NC(=S)NCCC(C)C)cc3)sc2c1	127	18	-30	134	90	/
O=C1CC(NNc2ccccc2)C(=O)N1c1ccc(N2CCCCC2)cc1 (stereo unspecified)	97	6	0	11	99	1.4
COc1cc(/C=N/Nc2nc3ccccc3s2)ccc1OC(=O)c1ccccc1F	106	-27	-4	173*	119	12*

Source: PubChem BioAssay
